Screening data: PubChem, several laboratories
This is a sample that favours compounds with a hit; in the whole collection about 4.3% have one here.
SMARCA2 act: increases SMARCA2 function in MMTV reporter cells. activation, % at 9.1 µM. MG213 cells, MMTV-luciferase reporter, dexamethasone, overnight. 370,000 compounds, 1% hits. AID 652017; in the data active means activation above about 7.8%;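 further: 0% = vehicle wells and 100% = reference activator wells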
SR-BI DiI inh: inhibitors of mouse SR-BI mediated HDL lipid uptake; 320,000 compounds, 0.96% hits; Q61009; inhibition, % at 12.5 µM; AID 488896; ldlA[mSR-BI] CHO cells, DiI-HDL uptake fluorescence, 3 h;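 active means mean replicate inhibition of at least 70% and a set share of replicates each scoring 70 or more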;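 further: 0% = median of neutral control wells and 100% = median of positive control wells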
SR-BI DiI-HDL act: SR-BI HDL lipid transfer activation; activation, % at 12.5 µM; 320,000 compounds, 0.096% hits; CHO ldlA[mSR-BI] cells, DiI-HDL uptake fluorescence, 3 h; 100 = double the neutral-control signal; AID 504775;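 active means mean replicate activation of at least 60% and every replicate at or above 60%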;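 further: 0% = median plate neutral-control signal and 100% = twice that signal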
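Test system: SR-BI-overexpressing, LDLR-lacking CHO cells. Measured by: DiI fluorescence, bottom read. Medium: Ham's F12 with 0.5% BSA, HEPES 25 mM, pH 7.4. Timing: 3 h uptake period with compound, 37 °C.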
Lipid droplet: hepatic lipid droplet formation modulation | AML12 mouse hepatocytes, oleate lipid droplets, BODIPY imaging | AID 1656 | inhibition, % at 6.5 µM | 240,000 compounds, 0.4% hits;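 active means lipid droplet intensity inhibited by at least 50%, with more than 500 cells counted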
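Test system: AML12 mouse liver cells; schedule: overnight exposure; technique: high-content imaging of BODIPY-stained droplets and DAPI nuclei; read-out: % inhibition of corrected integrated BODIPY droplet signal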
CR mimetic SO: caloric restriction mimetics inhibiting age-related superoxide in yeast | 330,000 compounds, 0.18% hits | superoxide response (% of plate mean), % at 10 µM | AID 2690 | S. cerevisiae aged cells, superoxide DHE fluorescence; stronger effect = lower value;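 active means superoxide response under a set limit, about three screen SD below normal, cut at about 65% in these data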;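 further: yeast aged for seven days with compound at 30 °C before DHE staining; 100% = average MFI of all compound-treated wells on the plate with controls excluded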
AHR act: human AHR activation | AID 2796 | AHR-responsive luciferase reporter cells, luminescence | 320,000 compounds, 2.5% hits | activation, % at 5 µM; in the data active means activation above about 47%;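 further: 0% = vehicle wells and 100% = reference agonist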
Target sequence (P35869 whole entry, looked up): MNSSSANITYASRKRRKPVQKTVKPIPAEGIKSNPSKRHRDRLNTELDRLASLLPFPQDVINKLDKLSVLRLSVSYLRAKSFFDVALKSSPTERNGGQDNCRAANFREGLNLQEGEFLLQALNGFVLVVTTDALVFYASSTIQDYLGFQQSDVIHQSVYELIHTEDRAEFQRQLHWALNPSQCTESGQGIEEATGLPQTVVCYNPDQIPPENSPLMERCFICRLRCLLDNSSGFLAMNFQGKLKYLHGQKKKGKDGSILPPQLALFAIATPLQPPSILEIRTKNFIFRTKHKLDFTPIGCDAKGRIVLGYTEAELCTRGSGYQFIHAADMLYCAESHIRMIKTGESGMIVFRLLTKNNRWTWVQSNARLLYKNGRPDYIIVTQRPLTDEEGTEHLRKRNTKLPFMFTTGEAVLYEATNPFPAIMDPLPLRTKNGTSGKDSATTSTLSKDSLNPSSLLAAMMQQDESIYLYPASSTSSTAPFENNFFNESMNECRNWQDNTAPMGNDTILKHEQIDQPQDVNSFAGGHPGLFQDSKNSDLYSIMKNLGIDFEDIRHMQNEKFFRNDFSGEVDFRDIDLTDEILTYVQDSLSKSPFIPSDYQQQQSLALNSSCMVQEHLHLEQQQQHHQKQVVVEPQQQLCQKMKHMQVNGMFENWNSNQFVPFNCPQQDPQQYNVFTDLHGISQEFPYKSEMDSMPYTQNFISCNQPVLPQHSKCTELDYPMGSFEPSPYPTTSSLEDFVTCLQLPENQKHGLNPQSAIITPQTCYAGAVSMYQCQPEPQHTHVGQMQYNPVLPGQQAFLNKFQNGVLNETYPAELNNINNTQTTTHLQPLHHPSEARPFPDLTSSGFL
The depositor's hits bear a star.

C=CCN1CC(COc2ccc(OC)cc2)OCCS1(=O)=O (configuration not stated) was read as SMARCA2 act -2.
O=C(Nc1cccc(Cl)c1Cl)c1ccc(-c2ccccc2)cc1 was read as SMARCA2 act 4, SR-BI DiI inh -4, SR-BI DiI-HDL act 4, CR mimetic SO 81 and AHR act 65*.
CCc1nc2ccc(C(=O)Nc3ccc(NC(C)=O)cc3)cc2nc1CC was read as SMARCA2 act 1, SR-BI DiI inh 83*, SR-BI DiI-HDL act -83, Lipid droplet -6, CR mimetic SO 97 and AHR act -2.
`COc1ccc(S(=O)(=O)N2CCOCC2)cc1OC` gave SMARCA2 act 2, SR-BI DiI inh -12, SR-BI DiI-HDL act 12, Lipid droplet 0, CR mimetic SO 95 and AHR act 1.
Screening COc1ccc(-n2c(SCC(=O)Nc3ccc4cn[nH]c4c3)nnc2-c2ccccc2)cc1 returned SMARCA2 act -3.
`CC(=O)Nc1cccc(C(C)C2=CCCCC2)c1` (configuration not stated) gave SMARCA2 act 7.8*.
Screening C=CCN1C(=O)/C(=C2/Sc3ccc(OC)cc3N2C)SC1=Nc1cccc(O)c1 returned SMARCA2 act 0, SR-BI DiI inh 102*, SR-BI DiI-HDL act -102, Lipid droplet -19, CR mimetic SO 112 and AHR act 2.
Screening CC1=NN(C(=O)c2ccc(C)cc2)C(O)(C(F)(F)OC(F)(F)F)C1 (configuration not stated) returned SMARCA2 act -1, SR-BI DiI inh 89*, SR-BI DiI-HDL act -89, CR mimetic SO 93 and AHR act 8.
Screening c1cncc(-c2nc(NCCCn3ccnc3)c3ccccc3n2)c1 returned SMARCA2 act 0, SR-BI DiI inh -5, SR-BI DiI-HDL act 5, Lipid droplet 1, CR mimetic SO 93 and AHR act 75*.
CS(=O)(=O)c1cccc(NC(=O)c2ccc(Cl)c(Cl)c2)c1 was read as SMARCA2 act 3, SR-BI DiI inh 83*, SR-BI DiI-HDL act -83, Lipid droplet -10, CR mimetic SO 105 and AHR act 23.
`COC(=O)c1ccc(COc2ccc(C)cc2[N+](=O)[O-])o1` gave SMARCA2 act 2, SR-BI DiI inh 9, SR-BI DiI-HDL act -9, Lipid droplet -16, CR mimetic SO 102 and AHR act 0.
Screening COc1ccc(COn2c(=O)c(C)[n+]([O-])c3ccccc32)cc1OC returned SMARCA2 act -2, SR-BI DiI inh 31, SR-BI DiI-HDL act -31, Lipid droplet -1, CR mimetic SO 90 and AHR act 1.
Screening CN1\C(=C/C=C/C=C/C=[N+](C)C)C(C)(C)c2ccccc21 returned SMARCA2 act -5, SR-BI DiI inh -182, SR-BI DiI-HDL act 182* and Lipid droplet -63.
`N#Cc1cc(C(=O)c2cc(Cl)ccc2O)cn(-c2ccccc2)c1=O` gave SMARCA2 act 0, SR-BI DiI inh -76, SR-BI DiI-HDL act 76*, Lipid droplet -26, CR mimetic SO 96 and AHR act 1.
Screening COc1ccc(-c2cc3cc(OC)c(OC)cc3cn2)cc1OC returned SMARCA2 act 5, CR mimetic SO 94 and AHR act -2.
`CCN(CC)C(=O)CC[C@H]1CC[C@]2(CCCN(CC3CC3)C2)O1` gave SMARCA2 act -2.
O=C(Nc1cccc([N+](=O)[O-])c1)OCc1ccc2c(c1)OCO2 was read as SMARCA2 act -1.
For COC(=O)[C@H]1C[C@@]2(C#N)c3ccccc3N(C(=O)OC(C)(C)C)[C@H]2N1C(=O)OC(C)(C)C the results were SMARCA2 act 7.
`COc1ccccc1-c1cnn2c(NC3CCCC3)cc(C)nc12` gave SMARCA2 act 5, SR-BI DiI inh 86*, SR-BI DiI-HDL act -86, Lipid droplet 7, CR mimetic SO 98 and AHR act 35.
Screening CCOc1nc2c(c(-c3cccs3)c1C#N)Cc1ccccc1-2 returned SMARCA2 act -4, SR-BI DiI inh 1, SR-BI DiI-HDL act -1, Lipid droplet -8, CR mimetic SO 99 and AHR act 6.
